Laboratory results from PubChem BioAssay.
Active and inactive are the calls of the source.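 How the source made its calls: active means active in primary screen and both duplicates, each dropping signal beyond three positive-control SD with fluorescence still positive; inactive means the rest.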

Target: Short transient receptor potential channel 6 (Mus musculus) (UniProt Q61143)
Test: TRPC6 blockade by TRPC4 inhibitor hits – cell-based, HEK293, membrane potential dye, duplicate, selectivity assay for TRPC4 inhibitor project, confirmation (AID 434948)
Settings: HEK293 TRPC6, membrane potential dye fluorescence, at 10 µM, stimulated with maximal-effect acetylcholine; stronger effect = higher value
In short: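 System: TRPC6-expressing HEK293 cells. Timing: dye 45 min RT, compound 110 s, agonist read 110 s. Measured by: kinetic fluorescence of membrane potential dye with 5 s baseline.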

Sequence of Short transient receptor potential channel 6 (Mus musculus) (Q61143 whole entry, looked up): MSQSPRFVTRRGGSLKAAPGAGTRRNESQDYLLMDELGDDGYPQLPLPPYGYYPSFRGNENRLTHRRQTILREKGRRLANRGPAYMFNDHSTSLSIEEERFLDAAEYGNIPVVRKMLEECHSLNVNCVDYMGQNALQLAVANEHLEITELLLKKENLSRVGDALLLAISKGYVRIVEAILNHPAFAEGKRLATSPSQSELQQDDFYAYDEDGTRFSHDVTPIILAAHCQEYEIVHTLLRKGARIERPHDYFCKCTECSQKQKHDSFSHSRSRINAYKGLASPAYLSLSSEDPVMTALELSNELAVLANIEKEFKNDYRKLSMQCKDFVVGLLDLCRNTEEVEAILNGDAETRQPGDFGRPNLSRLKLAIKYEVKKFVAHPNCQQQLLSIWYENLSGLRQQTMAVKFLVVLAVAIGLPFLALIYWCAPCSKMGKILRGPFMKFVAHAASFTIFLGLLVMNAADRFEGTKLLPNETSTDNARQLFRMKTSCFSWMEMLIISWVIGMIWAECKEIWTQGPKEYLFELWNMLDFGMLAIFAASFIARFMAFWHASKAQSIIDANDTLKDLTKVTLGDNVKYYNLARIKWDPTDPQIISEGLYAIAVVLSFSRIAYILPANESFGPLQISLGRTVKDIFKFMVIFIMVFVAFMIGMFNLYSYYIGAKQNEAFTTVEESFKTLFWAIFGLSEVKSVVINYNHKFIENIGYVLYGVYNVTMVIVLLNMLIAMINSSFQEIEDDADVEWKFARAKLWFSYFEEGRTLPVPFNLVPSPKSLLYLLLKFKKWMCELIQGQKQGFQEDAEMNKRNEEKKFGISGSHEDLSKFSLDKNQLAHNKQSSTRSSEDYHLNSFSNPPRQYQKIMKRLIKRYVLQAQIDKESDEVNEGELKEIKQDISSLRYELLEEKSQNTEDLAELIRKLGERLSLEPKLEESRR

| Structure (SMILES) | outcome | inhibition |
| --- | --- | --- |
| CCOC(=O)c1c(N)sc(C(O)(C(F)(F)F)C(F)(F)F)c1-c1ccccc1 | inactive |  |
| CC1CCCN(CCCN2C(=O)C3C(C(=O)Nc4ccc(Cl)cc4)C4C=CC3(O4)C2C(=O)NC2CCCCC2)C1 (stereo not drawn) | inactive |  |
| O=C(C[n+]1cccc(CNC(=O)c2ccc(OC(F)F)cc2)c1)Nc1ccc(SC(F)F)cc1 | inactive |  |
| Cc1ncsc1CCOC(=O)c1cccc([N+](=O)[O-])c1 | inactive |  |
| CC#CC[N+](C)(C)CCCCCCCCCCCC |  | 36% (active) |
| Cc1cc(OCc2cc(C(=O)NCCN3CCCCC3CO)no2)cc(C)c1Cl (stereo not drawn) | inactive |  |
| Cc1cc(N2CCC(C)CC2)nc2cccc(O)c12 |  | 59% (active) |
| Fc1ccccc1COc1ccc(Br)cc1CNCC1CCCO1 (stereo not drawn) |  | 39.5% (active) |
| Cn1cc(CNCC2CCCO2)c(-c2ccc(Oc3ccccc3)cc2)n1 (stereo not drawn) | inactive |  |
| COc1cccc(C2=NN(C(=O)c3ccco3)C(c3ccco3)C2)c1 (stereo not drawn) | inactive |  |
| O=C(COC(=O)Cn1cnc2ccccc2c1=O)Nc1ccccc1Sc1ccc(Cl)cc1 | inactive |  |
| NC(=O)c1nsc(C(=O)N(Cc2ccccc2Cl)C(C(=O)NCC2CCCO2)c2ccc(O)cc2)c1N (stereo not drawn) | inactive |  |
| O=C(NC1CCCCC1)N1CCN(C(c2ccccc2)c2ccccc2)CC1 | inactive |  |
| Cc1ccc(NC(=S)N(CCCN(C)C)Cc2cc3cc4c(cc3[nH]c2=O)OCO4)c(C)c1 | inactive |  |
| CCCC[n+]1c2ccccc2cc2ccccc21 | inactive |  |
| CC(C)(C)CC(C)(C)NCC(O)COc1ccc2c(c1)CCC2 (stereo not drawn) | inactive |  |
| CCOc1ccc(Cl)cc1/C=N/O |  | 2% (active) |
| O=C(C[n+]1cc(-c2ccc(Cl)c(Cl)c2)n2c1CCC2)N1c2ccccc2Sc2ccccc21 |  | 53.5% (active) |
